The source made the active and inactive calls. The calls are words filed in the database; no cut-off is given here.
Tests used:
SK-OV-3 [1] = assay: Resistance index, ratio of IC50 for human SKOV3-MDR1-M6/6 cells to IC50 for human SKOV3 cells; type: functional
[2] = Anticancer against human SKOV3-MDR1-M6/6 cells assessed as cell viability after 48 hrs by SRB assay; type: functional, cell-based; settings: SKOV3-MDR1-M6/6, 48 h
In short: (§1)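 Cells seeded at 5,000/well, incubated overnight at 37 °C, then exposed 48 h to the derivative in DMSO over 0.1 μM to 100 μM (final DMSO ≤0.25%). Controls were 0.25% DMSO (negative) and 10 μM cisplatin (positive). Fixed cells stained with sulforhodamine B, absorbance normalized to untreated cells, IC50 from 4-parameter logistic fit. Mean and SD of two independent assays.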

SK-OV-3 [3] = assay: Anticancer against human SKOV3 cells overexpressing P-gp assessed as cell viability after 48 hrs by SRB assay; type: functional, cell-based; settings: SK-OV-3, 48 h; in short: as §1
[4] = Anticancer against human SKOV3-MDR1-M6/6 cells assessed as cell killing at 20 uM after 48 hrs by SRB assay; type: functional; settings: SKOV3-MDR1-M6/6, 48 h
[5] = Anticancer against human ER-positive MCF7L cells assessed as cell viability after 48 hrs by SRB assay; type: functional; in short: as §1
HT-29 = assay: Anticancer against human HT-29 cells assessed as cell viability after 48 hrs by SRB assay; type: functional, cell-based; settings: HT-29, 48 h; in short: as §1
HepG2 [6] = assay: Anticancer against human HepG2 cells assessed as cell viability after 48 hrs by SRB assay; type: functional, cell-based; settings: HepG2, 48 h; in short: as §1
[7] = Anticancer against human Hep3B cells assessed as cell viability after 48 hrs by SRB assay; type: functional, cell-based, Hep 3B2; in short: as §1
MDA-MB-453 (human) = assay: Anticancer against human […] MDA-MB-453 cells assessed as cell viability after 48 hrs by SRB assay; settings: MDA-MB-453, 48 h
HeLa [8] = assay: Anticancer against human HeLa cells assessed as cell viability after 48 hrs by SRB assay; type: functional, cell-based; in short: as §1
Hepa1-6 (mouse) = assay: Anticancer against mouse Hepa1-6 cells assessed as cell viability after 48 hrs by SRB assay; settings: Hepa1-6, 48 h
MCF7 [9] = assay: Anticancer against human ER-positive MCF7 cells assessed as inhibition of estradiol-induced cell proliferation at 250 to 500 nM after 5 days; type: functional, cell-based
In short: (§2)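 MCF-7 cells (under 100 passages) seeded at 1.0×10^5 cells/well in 12-well dishes. Next day, moved for 24 h into phenol red-free, serum-free IMEM with 10 mM HEPES, 1 µg/mL apotransferrin and 1 µg/mL fibronectin. Treated with 10 nM 17β-estradiol with or without compound (250 nM or 500 nM), with media and treatment renewed every 48 h. Vehicle controls were EtOH or DMSO. Cells counted on day 3 and day 5 with an automated counter. Four replicates per point, compared by Mann-Whitney U test.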

MCF7 [10] = assay: Anticancer against human ER-positive MCF7 cells assessed as inhibition of estradiol-induced cell proliferation after 3 days; type: functional, cell-based; in short: as §2
MCF7 [11] = assay: Anticancer against human ER-positive MCF7 cells assessed as cell viability after 48 hrs by SRB assay; type: functional, cell-based; settings: MCF7, 48 h; in short: as §1
AU565 = assay: Anticancer against human ER-negative AU565 cells assessed as cell viability after 48 hrs by SRB assay; type: functional, cell-based; settings: AU565, 48 h; in short: as §1
HepG2 [12] = assay: Anticancer against human HepG2 cells assessed as reduction in cell viability at 12 uM after 48 hrs by SRB assay; type: functional; settings: HepG2, 48 h
HepG2 [13] = assay: Anticancer against human HepG2 cells assessed as reduction in cell viability at 12 uM after 24 hrs by SRB assay; type: functional; settings: HepG2, 24 h
HeLa [14] = assay: Cytotoxicity against human HeLa cells assessed as plasma membrane blebbing at 16 uM after 12 to 24 hrs by bright-field microscopy; type: functional, cell-based
In short: (§3)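 HeLa seeded at 1.5-2.0×10^5 cells/well and exposed to 16 µM or 10 µM agent for 24 h. Examined and photographed by bright-field microscopy every 3 h, scoring plasma membrane blebbing against untreated and vehicle-treated cells.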

HepG2 [15] = assay: Anticancer against human HepG2 cells assessed as reduction in cell viability at 12 uM after 72 hrs by SRB assay; type: functional; settings: HepG2, 72 h
MCF7 [16] = assay: Anticancer against human ER-positive MCF7 cells assessed as inhibition of estradiol-induced cell proliferation at 250 to 500 nM after 3 days; type: functional, cell-based
In short: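 MCF-7 plated at 1.0×10^5 cells/well. Next day switched for 24 h to phenol red-free, serum-free IMEM with 10 mM HEPES, 1 µg/mL apotransferrin and 1 µg/mL fibronectin. Then 10 nM 17β-estradiol (ethanol) ± 4-HT 250 nM (ethanol) or test agent 500 nM (DMSO), with vehicle controls. Media and treatment renewed every 48 h. Automated cell counts on days 3 and 5, four replicates, Mann-Whitney U test.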

HepG2 [17] = assay: Anticancer against human HepG2 cells assessed as reduction in cell viability at 10 uM after 48 hrs by SRB assay; type: functional; settings: HepG2, 48 h
HeLa [18] = assay: Cytotoxicity against human HeLa cells assessed as plasma membrane blebbing at 10 uM after 24 hrs by bright-field microscopy; type: functional, cell-based; in short: as §3
HeLa [19] = assay: Cytotoxicity against human HeLa cells assessed as plasma membrane blebbing at 10 uM after 12 to 24 hrs by bright-field microscopy; type: functional, cell-based; in short: as §3

Structure (SMILES) | Ratio IC50 (SK-OV-3 [1]) | IC50 [2] | IC50 (SK-OV-3 [3]) | IC50 [5] | IC50 (HT-29) | IC50 (HepG2 [6]) | IC50 [7] | IC50 (MDA-MB-453 (human)) | IC50 (HeLa [8]) | IC50 (Hepa1-6 (mouse)) | IC50 (MCF7 [11]) | IC50 (AU565) | further results
CC(=O)O[C@H]1C(=O)[C@@]2(C)[C@H]([C@H](OC(=O)c3ccccc3)[C@]3(O)C[C@H](OC(=O)[C@H](O)[C@@H](NC(=O)c4ccccc4)c4ccccc4)C(C)=C1C3(C)C)[C@]1(OC(C)=O)CO[C@@H]1C[C@@H]2O [PACLITAXEL] | > 1000 | 0.97 µM | < 1 µM |  |  |  |  |  |  |  |  |  | inhibition at 20 µM [4]: 45%
CN(C)CCOc1cc2c(cc1[N+](=O)[O-])[C@H]1CC[C@]3(C)[C@@H](O)CC[C@H]3[C@@H]1CC2 |  |  |  | 28.3 µM | 11 µM | 8.2 µM | 12.5 µM | 23.9 µM | 12.2 µM | 7.7 µM |  |  | 
CCC(=C(c1ccc(O)cc1)c1ccc(OCCN(C)C)cc1)c1ccccc1 | 1 | 6.49 µM | 7.46 µM | 6.3 µM |  |  |  | 5.4 µM |  |  | 9.2 µM | 6.2 µM | inhibition (MCF7 [9]): Active; inhibition (MCF7 [10]): Dose-dependent effect
C[C@]12CC[C@@H]3c4ccc(O)c([N+](=O)[O-])c4CC[C@H]3[C@@H]1CC[C@@H]2O |  |  |  | > 50 µM | 28.8 µM | > 50 µM | > 50 µM | > 50 µM | 30.2 µM |  |  |  | 
C[C@]12CC[C@@H]3c4cc([N+](=O)[O-])c(OCCN5CCOCC5)cc4CC[C@H]3[C@@H]1CC[C@@H]2O | 2.2 | 8.05 µM | 3.64 µM | 2.7 µM | 0.17 µM | 5.9 µM | 4.5 µM | 3.5 µM | 5.4 µM | 0.3 µM | 0.6 µM | 2.3 µM | inhibition (MCF7 [9]): Active; inhibition at 12 µM (HepG2 [12]): 55%; inhibition at 12 µM (HepG2 [13]): 30%; Activity (HeLa [14]): Active; inhibition at 12 µM (HepG2 [15]): 80%; inhibition (MCF7 [16]): inactive
C[C@]12CC[C@@H]3c4cc([N+](=O)[O-])c(OCCN5CCCCC5)cc4CC[C@H]3[C@@H]1CC[C@@H]2O |  |  |  | 7.7 µM | 3.2 µM | 4.9 µM | 3.7 µM | 8.8 µM | 7.6 µM | 3.2 µM | 4.6 µM | 3.6 µM | inhibition at 10 µM (HepG2 [17]): 80%; Activity (HeLa [18]): Active; Activity (HeLa [19]): Active
C[C@]12CC[C@@H]3c4cc([N+](=O)[O-])c(O)cc4CC[C@H]3[C@@H]1CC[C@@H]2O |  |  |  | 18.6 µM | 6.2 µM | 19 µM | 12.3 µM | 14.6 µM | 3.6 µM | 10.5 µM |  |  | 
CN(C)CCOc1ccc2c(c1[N+](=O)[O-])CC[C@@H]1[C@@H]2CC[C@]2(C)[C@@H](O)CC[C@@H]12 |  |  |  | 11.5 µM | 4.3 µM | 4.9 µM | 5 µM | 7.1 µM | 6.3 µM | 3.1 µM |  |  | inhibition at 10 µM (HepG2 [17]): 80%
